Test results as given in ChEMBL document CHEMBL1155916, “Fluorinated phenylcyclopropylamines. Part 5: Effects of electron-withdrawing or -donating aryl substituents on the inhibition of monoamine oxidases A and B by 2-aryl-2-fluoro-cyclopropylamines” (Bioorg Med Chem, 2008).

Legend:
[1] = target: T1, Amine oxidase [flavin-containing] B (Homo sapiens, UniProt P27338); assay: Inhibition of human recombinant MAOB
T1 sequence (P27338 whole entry): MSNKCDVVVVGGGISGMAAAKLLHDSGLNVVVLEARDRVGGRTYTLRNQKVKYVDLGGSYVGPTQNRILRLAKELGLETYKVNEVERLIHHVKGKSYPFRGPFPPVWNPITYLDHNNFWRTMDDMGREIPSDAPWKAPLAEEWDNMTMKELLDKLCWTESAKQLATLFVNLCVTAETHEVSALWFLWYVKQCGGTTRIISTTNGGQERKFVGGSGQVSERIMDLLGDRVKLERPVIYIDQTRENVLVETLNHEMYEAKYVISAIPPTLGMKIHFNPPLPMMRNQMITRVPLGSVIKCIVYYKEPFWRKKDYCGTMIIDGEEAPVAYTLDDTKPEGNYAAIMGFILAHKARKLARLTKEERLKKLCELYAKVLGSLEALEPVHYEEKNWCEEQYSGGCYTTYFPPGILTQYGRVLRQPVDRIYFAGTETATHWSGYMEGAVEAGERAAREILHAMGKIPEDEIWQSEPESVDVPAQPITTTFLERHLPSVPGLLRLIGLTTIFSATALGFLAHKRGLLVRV
Procedure, shortened: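 Recombinant human mitochondrial MAO B was gel-filtered into 50 mM K phosphate pH 7.2 with 0.8% octyl-glucoside. Enzyme (7.0 µg) was held 10 min at 10 °C with varying inhibitor concentrations (DMSO) in 0.1 M K phosphate pH 7.2, 6% DMSO, without substrate. The reaction was started with 1 mM benzylamine, and benzaldehyde formation was read at 250 nm at 25 °C.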

[2] = Dissociation constant, pKa by titrimetric method; format: physicochemical
Procedure, shortened: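 Titration in 0.1 M KNO₃ at 21 °C.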

[3] = target: T2, Amine oxidase [flavin-containing] A (Homo sapiens, UniProt P21397); assay: Inhibition of human recombinant MAOA
T2 sequence (P21397 whole entry): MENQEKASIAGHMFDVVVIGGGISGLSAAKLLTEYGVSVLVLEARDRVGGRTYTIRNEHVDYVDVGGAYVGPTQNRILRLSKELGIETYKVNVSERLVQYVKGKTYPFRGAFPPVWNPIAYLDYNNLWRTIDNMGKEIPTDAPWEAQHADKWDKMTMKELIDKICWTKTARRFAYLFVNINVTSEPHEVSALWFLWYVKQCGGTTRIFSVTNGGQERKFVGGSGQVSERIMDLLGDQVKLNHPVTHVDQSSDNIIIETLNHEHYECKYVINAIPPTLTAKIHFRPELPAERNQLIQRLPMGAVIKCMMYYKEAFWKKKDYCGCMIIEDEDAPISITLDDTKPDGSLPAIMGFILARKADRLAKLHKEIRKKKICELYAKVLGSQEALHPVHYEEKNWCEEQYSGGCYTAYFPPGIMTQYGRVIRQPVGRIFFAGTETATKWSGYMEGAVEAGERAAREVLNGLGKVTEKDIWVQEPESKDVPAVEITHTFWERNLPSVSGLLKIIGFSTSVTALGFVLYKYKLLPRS
Procedure, shortened: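 Recombinant human mitochondrial MAO A, desalted into 50 mM K phosphate pH 7.2 with 0.8% octyl-glucoside. Enzyme (4.4 µg) preincubated 10 min at 10 °C with varying inhibitor concentrations (DMSO) in substrate-free mix: 50 mM K phosphate pH 7.2, 0.5% reduced Triton X-100, 6% DMSO.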

Homo sapiens [4] = organism: Homo sapiens; assay: Selectivity for human recombinant MAOA over human recombinant MAOB
[5] = Inhibition of tyramine oxidase
[6] = Lipophilicity, log D at pH 7.4; format: physicochemical; conditions: buffer
Homo sapiens [7] = organism: Homo sapiens; assay: Selectivity for human recombinant MAOB over human recombinant MAOA
Homo sapiens [8] = organism: Homo sapiens; assay: Selectivity for human recombinant MAOA over human recombinant MAOB
[9] = target: T3, Amine oxidase [copper-containing] 3 (Rattus norvegicus, UniProt O08590); assay: Inhibition of rat CAO
T3 sequence (O08590 whole entry): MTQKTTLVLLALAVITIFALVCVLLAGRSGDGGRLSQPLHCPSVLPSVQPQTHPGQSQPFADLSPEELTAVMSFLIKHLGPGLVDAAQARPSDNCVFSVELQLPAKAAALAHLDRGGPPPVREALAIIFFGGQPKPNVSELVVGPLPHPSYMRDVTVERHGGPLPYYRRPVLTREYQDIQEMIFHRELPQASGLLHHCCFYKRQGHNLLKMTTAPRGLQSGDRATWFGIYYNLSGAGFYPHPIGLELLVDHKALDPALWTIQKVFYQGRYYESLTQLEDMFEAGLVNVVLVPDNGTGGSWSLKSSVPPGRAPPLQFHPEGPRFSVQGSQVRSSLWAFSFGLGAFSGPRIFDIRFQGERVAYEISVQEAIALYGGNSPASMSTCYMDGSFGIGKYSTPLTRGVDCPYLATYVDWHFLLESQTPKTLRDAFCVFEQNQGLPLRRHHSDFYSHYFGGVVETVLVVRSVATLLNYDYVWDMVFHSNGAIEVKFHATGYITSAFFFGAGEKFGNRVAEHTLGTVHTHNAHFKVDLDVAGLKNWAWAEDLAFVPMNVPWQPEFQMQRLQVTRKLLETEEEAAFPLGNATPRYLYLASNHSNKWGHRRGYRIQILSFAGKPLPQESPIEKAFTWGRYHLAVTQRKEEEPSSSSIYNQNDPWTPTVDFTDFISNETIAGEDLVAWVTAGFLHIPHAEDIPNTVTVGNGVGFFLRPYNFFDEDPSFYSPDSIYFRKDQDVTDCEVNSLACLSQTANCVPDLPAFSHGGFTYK

| Compound | IC50 [1] | pKa [2] | IC50 ([3]; read-out: IC50) | Ratio IC50 (Homo sapiens [4]) | logD [6] | Ratio IC50 (Homo sapiens [7]) | also measured |
| --- | --- | --- | --- | --- | --- | --- | --- |
| COc1ccc([C@@]2(F)C[C@@H]2N)cc1 (relative stereo) | 5.1 µM | 7.5 | 14 µM | 2.8 | – | – | – |
| NC[C@@]1(c2ccccc2)C[C@@H]1F | – | – | 320 µM | – | – | – | IC50 [5]: 12 µM |
| N[C@H]1C[C@]1(F)c1ccccc1 (relative stereo) | 6.4 µM | – | 12 µM | 2 | 1.53 | – | – |
| Cc1ccc([C@@]2(F)C[C@H]2N)cc1 (relative stereo) | 30 µM | 7.04 | 230 µM | 7.7 | – | – | – |
| N[C@@]1(c2ccccc2)C[C@@H]1F (relative stereo) | – | – | – | – | – | 100 | – |
| Cc1ccc([C@@]2(F)C[C@@H]2N)cc1 (relative stereo) | 13 µM | 7.41 | 13 µM | – | 1.83 | 1 | – |
| N[C@@H]1C[C@@H]1c1ccccc1 (relative stereo) | – | 8.47 | – | – | 1.41 | – | – |
| N[C@H]1C[C@]1(F)c1ccc(C(F)(F)F)cc1 (relative stereo) | 5.4 µM | 7 | 0.8 µM | – | 2.66 | 6.8 | – |
| N[C@]1(c2ccccc2)C[C@]1(F)c1ccccc1 (racemic) | 20 µM | 5.8 | 10 µM | – | – | 2 | – |
| N[C@@H]1C[C@]1(F)c1ccc(Cl)cc1 (relative stereo) | 4.8 µM | 6.81 | 89 µM | 18.5 | 2.66 | – | – |
| COc1ccc([C@@]2(F)C[C@H]2N)cc1 (relative stereo) | 18 µM | – | – | – | – | – | Activity ([3]; human): Not Active |
| N[C@H]1C[C@]1(F)c1ccc(Cl)cc1 (relative stereo) | 3.7 µM | 7.19 | 1.6 µM | – | 2.23 | 2.3 | – |
| N[C@@H]1C[C@]1(F)c1ccc(C(F)(F)F)cc1 (relative stereo) | 7.1 µM | 6.6 | 76 µM | 10.7 | 3.13 | – | – |
| N[C@H]1C[C@]1(F)c1ccc(F)cc1 (relative stereo) | 4.9 µM | 7.31 | 3.6 µM | – | 1.6 | 1.4 | – |
| N[C@@H]1C[C@]1(F)c1ccc(F)cc1 (relative stereo) | 10 µM | 6.88 | 270 µM | 27 | 2.14 | – | – |
| COc1ccc(/C(=C\F)CN)cc1OC | – | – | – | – | – | – | Ratio Ki (Homo sapiens [8]): 100; Ki [3]: 231 µM; IC50 [9]: 0.006 µM |
| N[C@@H]1C[C@]1(F)c1ccccc1 (stereo in doubt) | 19 µM | – | 65 µM | 3.4 | 1.78 | – | – |
| COc1ccc([C@@]2(F)C[C@H]2N)cc1OC (relative stereo) | 470 µM | – | – | – | – | – | IC50 [3]: Not Active |
| COc1ccc([C@@]2(F)C[C@@H]2N)cc1OC (relative stereo) | 230 µM | 7.4 | 47 µM | – | 0.58 | 4.9 | – |
